According to ChEMBL document CHEMBL1165887, “Structure-activity relationships of monomeric C2-aryl pyrrolo[2,1-c][1,4]benzodiazepine (PBD) antitumor agents” (J Med Chem, 2010):

What was measured:
K562 = assay: Cytotoxicity against human K562 cells after 96 hrs by alamar blue assay; format: functional, cell-based; conditions: K562, 96 h
In short: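 K562 cells kept in RPMI with 10% fetal calf serum and 2 mM glutamine, seeded at 10⁴ cells/mL. Compounds serially diluted in DMSO and added in triplicate; exposure 96 h at 37 °C, 5% CO₂. Alamar Blue (1 μM final) then added for a further 4 h; read by fluorescence emission at 580-620 nm.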

[1] = Growth inhibition of human NCI60 cells after 48 hrs by SRB assay; format: functional; conditions: NCI60, 48 h; for CC50: read-out: LC50 (the source's name)

Row | Compound | IC50 (K562) | GI50 [1] | TGI [1] | CC50 [1]
1 | COc1cc2c(cc1OC)C(=O)N1C=C(c3ccccc3)C[C@H]1[C@H](S(=O)(=O)O)N2 | 16.5 nM | 54 nM | 430 nM | 2.5 nM
2 | COc1cc2c(cc1OC)C(=O)N1C=C(c3ccc(C(=O)NCCN(C)C)cc3)C[C@H]1C=N2 | 114 nM | 19 nM | 90 nM | 3890 nM
3 | COc1cc2c(cc1OC)C(=O)N1C=C(c3cccc(C(=O)O)c3)C[C@H]1C=N2 | > 1000 nM |  |  | 
4 | COc1cc2c(cc1OC)C(=O)N1C=C(c3ccc(C(=O)O)cc3)C[C@H]1C=N2 | > 1000 nM | 13200 nM | 23400 nM | 25100 nM
5 | COc1cc2c(cc1OC)C(=O)N1C=C(c3cccc(N)c3)C[C@H]1C=N2 | 59.5 nM | 4 nM | 50 nM | 5890 nM
6 | COc1cc2c(cc1OC)C(=O)N1C=CC[C@H]1C=N2 | 14.4 nM | 1350 nM | 8130 nM | 60200 nM
7 | COc1cc2c(cc1OC)C(=O)N1C=C(c3cccc4c3Sc3ccccc3S4)C[C@H]1C=N2 | > 1000 nM | 501 nM | 1740 nM | 8910 nM
8 | COc1cc2c(cc1OC)C(=O)N1C=C(c3ccc(F)cc3)C[C@H]1[C@H](S(=O)(=O)O)N2 | 16.3 nM | 5 nM | 40 nM | 1.6 nM
9 | COc1cc2c(cc1OC)C(=O)N1CCC[C@H]1C=N2 | 488 nM | 2140 nM | 19000 nM | 57500 nM
10 | COc1cc2c(cc1OC)C(=O)N1C=C(c3c(F)cccc3F)C[C@H]1C=N2 | 7.1 nM | 25 nM | 330 nM | 4360 nM
11 | COc1cc2c(cc1OC)C(=O)N1C=C(c3ccc(OCCCN(C)C)cn3)C[C@H]1C=N2 | 9.4 nM | 4 nM | 60 nM | 4070 nM
12 | COc1cc2c(cc1OC)C(=O)N1C=C(c3ccc4ncccc4c3)C[C@H]1[C@H](S(=O)(=O)O)N2 | 1.3 nM | 0.2 nM | 4 nM | 1.4 nM
13 | COc1cc2c(cc1OC)C(=O)N1C=C(c3ccc(N4CCN(C)CC4)cc3)C[C@H]1C=N2 | 0.63 nM | 5 nM | 80 nM | 8320 nM
14 | COc1cc2c(cc1OC)C(=O)N1C=C(c3ccc(C(=O)N4CCN(C)CC4)cc3)C[C@H]1C=N2 | 59.5 nM | 15 nM | 710 nM | 13800 nM
15 | COc1cc2c(cc1OC)C(=O)N1C=C(c3ccc(NC(C)=O)cc3)C[C@H]1C=N2 | 29.7 nM | 6 nM | 200 nM | 11500 nM
16 | COc1cc2c(cc1OC)C(=O)N1C=C(c3ccc(Cl)c(Cl)c3)C[C@H]1C=N2 | 106 nM | 3 nM | 50 nM | 3020 nM
17 | COc1cc2c(cc1OC)C(=O)N1C=C(c3ccc(C(C)(C)C)cc3)C[C@H]1[C@H](S(=O)(=O)O)N2 | 70 nM | 8 nM | 50 nM | 47.8 nM
18 | COc1cccc(C2=CN3C(=O)c4cc(OC)c(OC)cc4N[C@@H](S(=O)(=O)O)[C@@H]3C2)c1 | 7.1 nM | 5 nM | 70 nM | 0.4 nM
19 | COc1ccc2cc(C3=CN4C(=O)c5cc(OC)c(OC)cc5N=C[C@@H]4C3)ccc2c1 | 2.3 nM | 0.9 nM | 7 nM | 270 nM
20 | COc1cc2c(cc1OC)C(=O)N1C=C(/C=C/c3ccc(Cl)cc3)C[C@H]1C=N2 | 15.4 nM | 5 nM | 20 nM | 1000 nM
21 | COc1cc2c(cc1OC)C(=O)N1C=C(c3cccc(C(F)(F)F)c3)C[C@H]1C=N2 | 46.8 nM | 6 nM | 30 nM | 1350 nM
22 | COc1cc2c(cc1OC)C(=O)N1C=C(c3cccc([N+](=O)[O-])c3)C[C@H]1C=N2 | 58.1 nM | 5 nM | 50 nM | 5620 nM
23 | COc1cc2c(cc1OC)C(=O)N1C=C(c3cccc(Cl)c3)C[C@H]1C=N2 | 19.4 nM | 17 nM | 100 nM | 540 nM
24 | COc1cc2c(cc1OC)C(=O)N1C=C(c3ccc(N4CCOCC4)cc3)C[C@H]1C=N2 | 8.8 nM | 5 nM | 160 nM | 13200 nM
25 | COc1cc2c(cc1OC)C(=O)N1C=C(c3ccc4[nH]ccc4c3)C[C@H]1C=N2 | 12.6 nM | 5 nM | 40 nM | 7080 nM
26 | COC(=O)c1cccc(C2=CN3C(=O)c4cc(OC)c(OC)cc4N=C[C@@H]3C2)c1 | 12.4 nM | 5 nM | 40 nM | 7580 nM
27 | COc1cc2c(cc1OC)C(=O)N1C=C(c3cccc(C(=O)NCCCN(C)C)c3)C[C@H]1C=N2 | 273 nM | 102 nM | 850 nM | 14100 nM

Row | Compound | IC50 (K562) | GI50 [1] | TGI [1] | CC50 [1]
28 | COc1cc2c(cc1OC)C(=O)N1C=C(c3ccncc3)C[C@H]1C=N2 | 28.7 nM | 18 nM | 600 nM | 26900 nM
29 | COc1cc2c(cc1OC)C(=O)N1C=C(c3c(OC)cccc3OC)C[C@H]1C=N2 | 61 nM | 110 nM | 1100 nM | 11700 nM
30 | COc1cc2c(cc1OC)C(=O)N1C=C(/C=C/c3ccc(C)cc3)C[C@H]1C=N2 | 41.1 nM | 2 nM | 50 nM | 440 nM
31 | COc1cc2c(cc1OC)C(=O)N1C=C(c3ccc([N+](=O)[O-])cc3)C[C@H]1C=N2 | 13.1 nM | 4 nM | 70 nM | 6920 nM
32 | COc1cc2c(cc1OC)C(=O)N1C=C(c3ccc(C(=O)NCCO)cc3)C[C@H]1C=N2 | 161 nM | 158 nM | 1860 nM | 12600 nM
33 | COc1cc2c(cc1OC)C(=O)N1C=C(c3ccc(Br)cc3)C[C@H]1C=N2 | 237 nM |  |  | 
34 | COc1cc2c(cc1OC)C(=O)N1C=C(c3cc4ccccc4o3)C[C@H]1C=N2 | 10.8 nM | 6 nM | 50 nM | 440 nM
35 | COc1cc2c(cc1OC)C(=O)N1C=C(c3ccc4ccccc4c3)C[C@H]1[C@H](S(=O)(=O)O)N2 | 1.8 nM | 2 nM | 20 nM | 45.4 nM
36 | COc1ccc([C@H]2C[C@H]3C=Nc4cc(OC)c(OC)cc4C(=O)N3C2)cc1 | > 1000 nM | 9770 nM | 43600 nM | 91200 nM
37 | CCOc1ccc2cc(C3=CN4C(=O)c5cc(OC)c(OC)cc5N=C[C@@H]4C3)ccc2c1 | 12.6 nM | 2 nM | 20 nM | 1950 nM
38 | COc1cc2c(cc1OC)C(=O)N1C=C(c3cnn(C)c3)C[C@H]1C=N2 | 12.2 nM | 3 nM | 50 nM | 5370 nM
39 | C=CC1=CN2C(=O)c3cc(OC)c(OC)cc3N=C[C@@H]2C1 | 2.7 nM | 78 nM | 1230 nM | 30200 nM
40 | COc1cc2c(cc1OC)C(=O)N1C=C(c3cccnc3)C[C@H]1C=N2 | 18.2 nM | 5 nM | 70 nM | 17000 nM
41 | COc1cc2c(cc1OC)C(=O)N1C=C(c3cccc4c3sc3ccccc34)C[C@H]1C=N2 | 163 nM | 25 nM | 220 nM | 5370 nM
42 | COc1cc2c(cc1OC)C(=O)N1C=C(c3cccc(F)c3)C[C@H]1C=N2 | 6.4 nM | 3 nM | 50 nM | 16600 nM
43 | COc1cc2c(cc1OC)C(=O)N1C=C(c3cc4ccccc4s3)C[C@H]1C=N2 | 26.7 nM | 5 nM | 90 nM | 540 nM
44 | COc1cc2c(cc1OC)C(=O)N1C=C(c3ccc(O)cc3)C[C@H]1C=N2 | 10.3 nM | 2 nM | 80 nM | 3390 nM
45 | COc1cc2c(cc1OC)C(=O)N1C=C(c3ccccc3C(F)(F)F)C[C@H]1C=N2 | 258 nM | 16 nM | 160 nM | 4360 nM
46 | COc1cc2c(cc1OC)C(=O)N1C=C(/C=C/c3ccc(F)cc3)C[C@H]1C=N2 | 0.13 nM | 5 nM | 10 nM | 1100 nM
47 | COc1cc2c(cc1OC)C(=O)N1C=C(c3ccc(C(=O)NCCCN(C)C)cc3)C[C@H]1C=N2 | 165 nM | 58 nM | 830 nM | 35500 nM
48 | COc1cc2c(cc1OC)C(=O)N1C=C(c3cccc(C)c3)C[C@H]1C=N2 | 9.5 nM | 5 nM | 70 nM | 7580 nM
49 | COc1cc2c(cc1OC)C(=O)N1C=C(c3cccc(OC(F)(F)F)c3)C[C@H]1C=N2 | 76.5 nM | 6 nM | 180 nM | 7240 nM
50 | COc1cc2c(cc1OC)C(=O)N1C=C(c3cccc4ccccc34)C[C@H]1C=N2 | 572 nM | 138 nM | 950 nM | 13900 nM
51 | COc1cc2c(cc1OC)C(=O)N1C=C(c3cccc4c3oc3ccccc34)C[C@H]1C=N2 | 162 nM | 49 nM | 210 nM | 2820 nM
52 | COc1cc2c(cc1OC)C(=O)N1C=C(c3cn[nH]c3)C[C@H]1C=N2 | 20.1 nM | 12 nM | 270 nM | 6460 nM
53 | COc1cc2c(cc1OC)C(=O)N1C=C(c3cccc(C#N)c3)C[C@H]1C=N2 | 15.1 nM | 4 nM | 560 nM | 16200 nM
54 | COc1cc2c(cc1OC)C(=O)N1C=C(c3cccc(C(=O)NCCN(C)C)c3)C[C@H]1C=N2 | 119 nM | 27 nM | 1860 nM | 10500 nM
